In article PMC11220656 (JAC-Antimicrobial Resistance, 2024):

Columns and labels:
[1] = system: E. coli strain pb35; experiment: Growth curve inhibition, clinical strain pb35; assay type: cell-based, Escherichia coli; details: for Effect on growth of pb35 (in words): AMP at 40 µM
Summary of the method: (§1)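 Overnight E. coli clinical isolate cultures in Mueller–Hinton broth (150 rpm, 37°C) diluted 1:100 in MHB, with test peptide at 40 µM or in a 2-fold series from 40 to 5 µM, in triplicate. OD600 read every 30 min for 24 h with continuous shaking. Log-phase linear values were log2-transformed against time, slope taken as growth rate, normalized to a no-peptide control, and compared with wild-type peptide by Student's t test.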

[2] = system: E. coli strain pb15; experiment: Growth curve inhibition, clinical strain pb15; assay type: cell-based, Escherichia coli; details: for Effect on growth of pb15 (in words): AMP at 40 µM
Summary of the method: as §1

[3] = system: E. coli strain pb3; experiment: Growth curve inhibition, clinical strain pb3; assay type: cell-based, Escherichia coli; details: for Effect on growth of pb3 (in words): AMP at 40 µM; for Concentration giving significant growth inhibition of pb3: 2-fold serial dilution 40 to 5 µM, triplicates, compared with WT peptide
Summary of the method: as §1

[4] = system: clinically derived E. coli strains pb3, pb15 and pb35; experiment: Growth inhibition across the clinical strains pb3, pb15 and pb35; assay type: cell-based, Escherichia coli; details: AMP at 40 µM
Summary of the method: as §1

[5] = system: E. coli strain pb15; details: strain pb15, blood; ref Basra et al. 15; cited from earlier work
[6] = system: E. coli strain pb5; details: strain pb5, respiratory; ref Basra et al. 15; cited from earlier work
[7] = system: E. coli strain pb3; details: strain pb3, urinary tract infection; ref Basra et al. 15; cited from earlier work
[8] = 2-fold serial dilution 40 to 5 µM, triplicates, compared with WT peptide

Compound	Effect on growth of pb35 (in words) [1]	Effect on growth of pb15 (in words) [2]	Effect on growth of pb3 (in words) [3]	Growth inhibition across all three clinical strains (in words) [4]	Concentration giving significant growth inhibition of pb3 [3]	other results
ILPWCWPWWPWRR [IndoK5C]	greater effect	reduced but still significant effect	greater effect	–	–	–
ILPWAWPWWPWRR [IndoK5A]	greater effect	reduced but still significant effect	greater effect	–	–	–
ILPWLWPWWPWRR [IndoK5L]	–	–	–	equivalent response across all three strains	20 µM	Concentration giving significant growth inhibition of pb35 [1, 8]: 20 µM
CC(C)(O/N=C(\C(=O)N[C@@H]1C(=O)N2C(C(=O)[O-])=C(C[n+]3ccccc3)CS[C@H]12)c1csc(N)n1)C(=O)O [CAZ, ceftazidime]	–	–	–	–	–	CAZ MIC [5]: 128 µg/mL; CAZ MIC [6]: 0.5 µg/mL; CAZ MIC [7]: 4 µg/mL
ILPWDWPWWPWRR [IndoK5D]	–	–	–	equivalent response across all three strains	20 µM	Concentration giving significant growth inhibition of pb15 [2, 8]: 10 µM
ILPWKWPWWPWRR [indolicidin, reference compound]	–	–	–	–	–	Dose-response of growth inhibition of pb3 (in words) ([3]; serial dilution 40 to 5 µM): not inhibited across the concentrations tested
